Data reported in ChEMBL document CHEMBL1148127, “Antimicrobial activities of a new schizozygane indoline alkaloid from Schizozygia coffaeoides and the revised structure of isoschizogaline” (2002).
Values after ≈ are worked out from the molar mass of the structure shown.

Legend:
Format in all cases: functional
[1] = system: Bacillus subtilis; test: Antimicrobial activity against Bacillus subtilis NCTC 10073 after 24 hrs by microdilution technique; conditions: NCTC 10073, 24 h
How it was run: (§1)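 Bacteria were grown on nutrient agar at 37 °C for 24 h. Fresh suspensions were standardized to 10^5 CFU per 100 µL and added to microdilution wells. Compounds were dissolved in DMSO with an initial concentration of 500 µg/mL. Ampicillin served as the positive control, with a DMSO-alone check. Growth was read visually and the MIC recorded.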

[2] = system: Trichophyton mentagrophytes; test: Antimicrobial activity against Trichophyton mentagrophytes NCPF 224 after 10 days by microdilution technique; conditions: 240 h
How it was run: (§2)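 Dermatophytes were grown on Sabouraud's dextrose agar at 26 °C for 10 days. Fresh inocula were standardized to 10^4 CFU per 100 µL for broth microdilution against compound in DMSO (initial 500 µg/mL). Plates were kept at 26 °C for 10 days and inspected visually every day, and the MIC was recorded. Controls were ketoconazole and DMSO alone.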

[3] = system: Epidermophyton floccosum; test: Antimicrobial activity against Epidermophyton floccosum after 10 days by microdilution technique; conditions: 240 h; how it was run: as §2
[4] = system: Nannizzia gypsea; test: Antimicrobial activity against Microsporum gypseum NCPF 40 after 10 days by microdilution technique; conditions: 240 h; how it was run: as §2
[5] = system: Pseudomonas aeruginosa; test: Antimicrobial activity against Pseudomonas aeruginosa NCIMB 10421 after 24 hrs by microdilution technique; how it was run: as §1
[6] = system: Escherichia coli; test: Antimicrobial activity against Escherichia coli NCTC 9002 after 24 hrs by microdilution technique; conditions: NCTC 9002, 24 h; how it was run: as §1
[7] = system: Cladosporium herbarum; test: Antimicrobial activity against Cladosporium herbarum after 10 days by microdilution technique; conditions: 240 h
How it was run: (§3)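 These plant-pathogenic Cladosporium strains were cultured on potato dextrose agar at 26 °C for 10 days. Suspensions were standardized to 10^4 CFU per 100 µL and tested by microdilution against compound dissolved in DMSO (initial 500 µg/mL). Plates were held at 26 °C for 10 days with daily visual growth checks, and the MIC was recorded. Controls were ketoconazole and DMSO alone.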

[8] = system: Trichophyton tonsurans; test: Antimicrobial activity against Trichophyton tonsurans EQ 4329 after 10 days by microdilution technique; conditions: 240 h; how it was run: as §2
[9] = system: Staphylococcus aureus; test: Antimicrobial activity against Staphylococcus aureus NCIMB 9515 after 24 hrs by microdilution technique; how it was run: as §1
[10] = system: Candida albicans; test: Antimicrobial activity against Candida albicans after 24 hrs by microdilution technique
How it was run: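 Yeast was cultured on Sabouraud's dextrose agar at 30 °C for 24 h. A fresh suspension was standardized to 10^4 CFU per 100 µL and added to microdilution wells holding compound in DMSO (initial 500 µg/mL). Plates were incubated at 30 °C for 24 h and checked visually for growth to give the MIC. Controls were ketoconazole and DMSO alone.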

[11] = system: Cladosporium cladosporioides; test: Antimicrobial activity against Cladosporium cladosporioides IMI 299104 after 10 days by microdilution technique; conditions: 240 h; how it was run: as §3
[12] = system: Trichophyton interdigitale; test: Antimicrobial activity against Trichophyton interdigitale EQ 4115 after 10 days by microdilution technique; conditions: 240 h; how it was run: as §2

SMILES	MIC [1] [µg/mL]	MIC [2] [µg/mL]	MIC [3] [µg/mL]	MIC [4] [µg/mL]	MIC [5] [µg/mL]	MIC [6] [µg/mL]	MIC [7] [µg/mL]	MIC [8] [µg/mL]	MIC [9] [µg/mL]	MIC [10] [µg/mL]	MIC [11] [µg/mL]	MIC [12] [µg/mL]
O=C1[C@H](O)[C@]23C=CCN4CC=C5c6cc7c(cc6N1[C@@]5(CC2)[C@@H]43)OCO7	> 500	< 1.95	> 1.95	1.95 (≈ 5.57 µM)	> 500	250 (≈ 714 µM)	15.6 (≈ 44.5 µM)	3.9 (≈ 11.1 µM)	> 500	7.8 (≈ 22.3 µM)	7.8 (≈ 22.3 µM)	< 3.9
CC1(C)S[C@@H]2[C@H](NC(=O)[C@H](N)c3ccccc3)C(=O)N2[C@H]1C(=O)O [AMPICILLIN]	12.5 (≈ 35.8 µM)	–	–	–	25 (≈ 71.5 µM)	20 (≈ 57.2 µM)	–	–	12.5 (≈ 35.8 µM)	–	–	–
COc1ccc2c(c1)N1C(=O)C[C@]34C=CCN5CC[C@@H]2[C@@H](CC3)[C@]514 [ISOSCHIZOGALINE]	62.5 (≈ 194 µM)	> 500	> 500	> 500	> 500	> 500	> 500	> 500	125 (≈ 388 µM)	> 500	> 500	> 500
CC(=O)N1CCN(c2ccc(OCC3COC(Cn4ccnc4)(c4ccc(Cl)cc4Cl)O3)cc2)CC1 (stereo not drawn) [KETOCONAZOLE]	–	6.25 (≈ 11.8 µM)	25 (≈ 47 µM)	6.25 (≈ 11.8 µM)	–	–	50 (≈ 94.1 µM)	50 (≈ 94.1 µM)	–	25 (≈ 47 µM)	25 (≈ 47 µM)	25 (≈ 47 µM)
O=C1C[C@]23C=CCN4CC[C@H]5c6cc7c(cc6N1[C@@]5(CC2)[C@@H]43)OCO7 [SCHIZOZYGINE]	> 500	> 500	> 500	> 500	> 500	> 500	> 500	> 500	> 500	> 500	> 500	> 500
